Calls of active or inactive are those of the source. The rule behind the calls is not given here.
How the values were obtained:
Cholinesterase [1] = molecular target: T1, Cholinesterase (Homo sapiens, UniProt P06276); experiment: Inhibition of BuChE in human plasma using BTC as substrate preincubated with enzyme for 5 mins followed by substrate addition for 5 mins by Ellman's method; type: cell-free
Procedure, shortened: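 Human plasma BuChE at 0.384 U/mL final, with DTNB in 0.1 M phosphate pH 8.0. […] BTC solution (0.00375 M) added; A412 after 5 min. Run in triplicate; IC50 from nonlinear regression of residual activity versus concentration.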

Cholinesterase [2] = molecular target: T1, Cholinesterase; experiment: Inhibition of BuChE in human plasma using BTC as substrate at 10 uM preincubated with enzyme for 5 mins followed by substrate addition for 5 mins by Ellman's method relative to control; type: cell-free; settings: time 10.0 min
Procedure, shortened: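 Human plasma BuChE at 0.384 U/mL final, with DTNB in 0.1 M phosphate buffer pH 8.0. Compound at 10 µM screened, preincubated 5 min at 36 °C.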

[3] = molecular target: Cholinesterase (Equus caballus) (UniProt P81908); experiment: Reversible inhibition of equine serum BuChE using BTC as substrate at 10XIC50 preincubated with 100-fold diluted enzyme for 120 mins followed by substrate addition and measured after 5 mins by 100-fold dilution assay; type: cell-free; settings: time 125.0 min
Procedure, shortened: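 Equine BuChE preincubated with inhibitor at 100-fold the final enzyme concentration for 30, 60 or 120 min at 25 °C. Then diluted 100-fold into 0.1 M phosphate pH 8 with DTNB. BTC (0.00375 M) added; A412 read after 5 min. Activity recovery compared with enzyme/vehicle blanks; two independent experiments, each in quadruplicate.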

[4] = molecular target: Amyloid-beta precursor protein (Homo sapiens) (UniProt P05067); experiment: Inhibition of amyloid beta (1 to 42) (unknown origin) self aggregation at 10 uM incubated for 24 to 48 hrs by Thioflavin-T based fluorometric assay; settings: time lower […], time upper 48.0 hrs
[5] = molecular target: 5-hydroxytryptamine receptor 6 (Homo sapiens, UniProt P50406); experiment: Displacement of [3H]LSD from human 5HT6 receptor expressed in CHO-K1 membrane incubated for 60 mins by solid scintillation counting analysis; type: cell membranes
Cholinesterase [6] = molecular target: Cholinesterase (Equus caballus, UniProt P81908); experiment: Inhibition of equine serum BuChE using BTC as substrate preincubated with enzyme for 5 mins followed by substrate addition for 5 mins by Ellman's method; type: cell-free
[7] = molecular target: Amyloid-beta precursor protein (Homo sapiens) (UniProt P05067); experiment: Inhibition of self-induced aggregation of amyloid beta (1 to 42) (unknown origin) expressed in Escherichia coli BL21(DE3) at 10 uM incubated for 60 mins by fluorescence based analysis
[8] = Cmax in CD-1 mouse brain at 30 mg/kg, po measured for 480 mins by LC-ESI-MS/MS analysis; type: ADME, organism-based; parameters: route oral, dose 30 mg/kg, time 480 min
Procedure, shortened: (§1)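 Adult male CD-1 mice (20–25 g), dosed in saline i.v. 3 mg/kg or intragastrically 30 mg/kg; 6 animals per time point. Under i.p. ketamine/xylazine anaesthesia, blood collected after decapitation into heparinized tubes, plasma separated; brain homogenized in pH 7.4 phosphate buffer (1:2.5). Acetonitrile precipitation with internal standard, LC/ESI-MS/MS on C18 with formic acid eluents; non-compartmental parameters.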

[9] = MRT in CD-1 mouse plasma at 30 mg/kg, po measured for 480 mins by LC-ESI-MS/MS analysis; type: ADME, organism-based; procedure, shortened: as §1
[10] = Apparent oral clearance in CD-1 mouse at 30 mg/kg measured for 480 mins by LC-ESI-MS/MS analysis; type: ADME, organism-based; settings: in vivo; procedure, shortened: as §1
[11] = AUC (0 to t) in CD-1 mouse brain at 30 mg/kg, po measured for 480 mins by LC-ESI-MS/MS analysis; type: ADME, organism-based; settings: in vivo, 8 h; procedure, shortened: as §1
[12] = MRT in CD-1 mouse brain at 30 mg/kg, po measured for 480 mins by LC-ESI-MS/MS analysis; type: ADME, organism-based; procedure, shortened: as §1
[13] = Tmax in CD-1 mouse brain at 30 mg/kg, po measured for 480 mins by LC-ESI-MS/MS analysis; type: ADME, organism-based; procedure, shortened: as §1
[14] = MRT in CD-1 mouse brain at 3 mg/kg, iv measured for 480 mins by LC-ESI-MS/MS analysis; type: ADME, organism-based; procedure, shortened: as §1
[15] = Initial drug concentration in CD-1 mouse brain at 3 mg/kg, iv by LC-ESI-MS/MS analysis; type: ADME, organism-based; procedure, shortened: as §1
[16] = AUC (0 to t) in CD-1 mouse brain at 3 mg/kg, iv measured for 480 mins by LC-ESI-MS/MS analysis; type: ADME, organism-based; settings: in vivo, 8 h; procedure, shortened: as §1
[17] = Apparent oral volume of distribution at steady state in CD-1 mouse at 30 mg/kg measured for 480 mins by LC-ESI-MS/MS analysis; type: ADME, organism-based; settings: in vivo; procedure, shortened: as §1
[18] = AUC (0 to t) in CD-1 mouse plasma at 30 mg/kg, po measured for 480 mins by LC-ESI-MS/MS analysis; type: ADME, organism-based; parameters: time 480 min, dose 30 mg/kg; procedure, shortened: as §1
[19] = Oral bioavailability in CD-1 mouse at 30 mg/kg measured for 480 mins by LC-ESI-MS/MS analysis; type: ADME, organism-based; settings: in vivo; procedure, shortened: as §1
[20] = MRT in CD-1 mouse plasma at 3 mg/kg, iv measured for 480 mins by LC-ESI-MS/MS analysis; type: ADME, organism-based; settings: in vivo, 8 h; procedure, shortened: as §1
[21] = Initial plasma concentration in CD-1 mouse at 3 mg/kg, iv by LC-ESI-MS/MS analysis; type: ADME, organism-based; procedure, shortened: as §1
[22] = Half life in CD-1 mouse plasma at 30 mg/kg, po measured for 480 mins by LC-ESI-MS/MS analysis; type: ADME, organism-based; procedure, shortened: as §1
[23] = Half life in CD-1 mouse brain at 30 mg/kg, po measured for 480 mins by LC-ESI-MS/MS analysis; type: ADME, organism-based; procedure, shortened: as §1
[24] = Half life in CD-1 mouse plasma at 3 mg/kg, iv measured for 480 mins by LC-ESI-MS/MS analysis; type: ADME, organism-based; procedure, shortened: as §1
[25] = Metabolic stability in mouse liver microsomes assessed as parent compound remaining at 50 microM preincubated for 5 mins followed by incubation with NADPH regenerating system for 120 mins by UPLC-MS analysis; type: ADME, Microsome; settings: time 125 min, read-out: Stability
Procedure, shortened: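 Mouse liver microsomes 1 mg/mL in 0.1 M Tris-HCl pH 7.4 with 50 μM compound, preincubated 5 min at 37 °C, then started with NADPH regeneration system; stopped after 120 min at 37 °C with cold methanol, centrifuged, supernatant analysed by UPLC-MS for remaining parent and metabolites. Verapamil served as reference.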

[26] = AUC (0 to t) in CD-1 mouse plasma at 3 mg/kg, iv measured for 480 mins by LC-ESI-MS/MS analysis; type: ADME, organism-based; parameters: dose 3 mg/kg, time 480 min; procedure, shortened: as §1
[27] = Half life in CD-1 mouse brain at 3 mg/kg, iv measured for 480 mins by LC-ESI-MS/MS analysis; type: ADME, organism-based; procedure, shortened: as §1
[28] = Ratio of drug level in brain to plasma in CD-1 mouse at 30 mg/kg, po by LC-ESI-MS/MS analysis; type: ADME, organism-based; settings: read-out: BPR; procedure, shortened: as §1
[29] = Cytotoxicity against human HepG2 cells assessed as non-toxic concentration incubated for 72 hrs by MTS assay; type: cell-based; settings: read-out: MNCC
Procedure, shortened: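 HepG2 cells grown in MEM with 2 mM glutamine, 1% NEAA, 10% FBS at 37 °C, 5% CO2. Compounds tested in quadruplicate at 0.1, 1, 10 and 100 μM for 72 h; viability read by MTS (CellTiter 96 AQueous) assay. Doxorubicin 1 μM and CCCP 10 μM served as positive controls.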

[30] = Ratio of drug level in brain to plasma in CD-1 mouse at 3 mg/kg, iv by LC-ESI-MS/MS analysis; type: ADME, organism-based; settings: read-out: BPR; procedure, shortened: as §1
[31] = Tmax in CD-1 mouse plasma at 30 mg/kg, po measured for 480 mins by LC-ESI-MS/MS analysis; type: ADME, organism-based; procedure, shortened: as §1
[32] = Cmax in CD-1 mouse plasma at 30 mg/kg, po measured for 480 mins by LC-ESI-MS/MS analysis; type: ADME, organism-based; parameters: route oral, dose 30 mg/kg, time 480 min; procedure, shortened: as §1
Acetylcholinesterase = Acetylcholinesterase (Electrophorus electricus, UniProt O42275); experiment: Inhibition of electric eel AchE using ATC as substrate preincubated with enzyme for 5 mins followed by substrate addition for 5 mins by Ellman's method
Procedure, shortened: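 Electric eel AChE at 0.384 U/mL final, with DTNB in 0.1 M phosphate pH 8.0. […] ATC solution (0.00375 M) added; A412 after 5 min. Run in triplicate; IC50 by nonlinear regression of residual activity versus concentration.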

Amyloid-beta precursor protein (Homo sapiens), sequence (P05067 whole entry): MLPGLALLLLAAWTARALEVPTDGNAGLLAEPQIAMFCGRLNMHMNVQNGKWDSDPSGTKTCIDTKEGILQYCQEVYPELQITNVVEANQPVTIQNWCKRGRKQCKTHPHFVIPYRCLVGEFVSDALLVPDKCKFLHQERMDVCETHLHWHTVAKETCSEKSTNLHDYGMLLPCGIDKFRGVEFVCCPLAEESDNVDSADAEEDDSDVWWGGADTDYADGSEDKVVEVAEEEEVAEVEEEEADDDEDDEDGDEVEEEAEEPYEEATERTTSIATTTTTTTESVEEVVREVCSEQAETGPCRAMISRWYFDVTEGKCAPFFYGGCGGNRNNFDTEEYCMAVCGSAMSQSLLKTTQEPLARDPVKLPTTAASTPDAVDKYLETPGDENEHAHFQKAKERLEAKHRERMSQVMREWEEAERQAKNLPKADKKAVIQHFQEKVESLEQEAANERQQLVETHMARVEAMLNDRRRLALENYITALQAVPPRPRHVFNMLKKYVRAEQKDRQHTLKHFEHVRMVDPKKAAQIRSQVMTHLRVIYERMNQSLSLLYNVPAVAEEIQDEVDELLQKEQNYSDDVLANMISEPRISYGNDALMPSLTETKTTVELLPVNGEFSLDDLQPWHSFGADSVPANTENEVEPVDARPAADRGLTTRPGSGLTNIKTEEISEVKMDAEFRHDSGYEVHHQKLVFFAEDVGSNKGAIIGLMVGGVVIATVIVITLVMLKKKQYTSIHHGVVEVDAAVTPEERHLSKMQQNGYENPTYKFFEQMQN
5-hydroxytryptamine receptor 6, sequence (P50406 whole entry): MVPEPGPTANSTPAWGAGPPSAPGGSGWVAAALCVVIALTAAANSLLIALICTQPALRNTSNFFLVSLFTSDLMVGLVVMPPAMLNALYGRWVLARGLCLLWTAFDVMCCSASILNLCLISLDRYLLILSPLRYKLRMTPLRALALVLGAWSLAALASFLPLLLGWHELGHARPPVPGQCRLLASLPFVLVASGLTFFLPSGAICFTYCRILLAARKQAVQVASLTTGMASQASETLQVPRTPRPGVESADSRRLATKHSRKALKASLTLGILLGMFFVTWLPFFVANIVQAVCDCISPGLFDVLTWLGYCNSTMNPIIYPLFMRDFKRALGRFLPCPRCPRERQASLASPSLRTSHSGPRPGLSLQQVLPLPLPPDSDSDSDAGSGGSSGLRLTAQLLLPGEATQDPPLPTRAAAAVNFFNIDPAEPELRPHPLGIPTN
Cholinesterase (Equus caballus, UniProt P81908), sequence (P81908 whole entry): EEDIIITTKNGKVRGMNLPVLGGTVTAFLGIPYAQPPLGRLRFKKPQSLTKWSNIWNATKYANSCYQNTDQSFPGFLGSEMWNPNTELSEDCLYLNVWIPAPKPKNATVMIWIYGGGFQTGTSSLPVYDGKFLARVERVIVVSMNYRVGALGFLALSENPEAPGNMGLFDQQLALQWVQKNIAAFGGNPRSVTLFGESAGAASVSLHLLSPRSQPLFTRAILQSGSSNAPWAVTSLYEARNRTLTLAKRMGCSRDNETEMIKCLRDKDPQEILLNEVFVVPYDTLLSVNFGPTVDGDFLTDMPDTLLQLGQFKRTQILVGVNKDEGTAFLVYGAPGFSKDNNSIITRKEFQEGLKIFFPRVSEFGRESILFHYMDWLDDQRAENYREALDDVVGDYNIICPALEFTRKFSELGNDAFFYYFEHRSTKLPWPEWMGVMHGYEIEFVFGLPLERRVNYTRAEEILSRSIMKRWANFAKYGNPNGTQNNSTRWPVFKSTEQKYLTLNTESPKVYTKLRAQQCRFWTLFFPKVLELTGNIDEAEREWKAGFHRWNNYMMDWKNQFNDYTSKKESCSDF
T1 sequence (P06276 whole entry): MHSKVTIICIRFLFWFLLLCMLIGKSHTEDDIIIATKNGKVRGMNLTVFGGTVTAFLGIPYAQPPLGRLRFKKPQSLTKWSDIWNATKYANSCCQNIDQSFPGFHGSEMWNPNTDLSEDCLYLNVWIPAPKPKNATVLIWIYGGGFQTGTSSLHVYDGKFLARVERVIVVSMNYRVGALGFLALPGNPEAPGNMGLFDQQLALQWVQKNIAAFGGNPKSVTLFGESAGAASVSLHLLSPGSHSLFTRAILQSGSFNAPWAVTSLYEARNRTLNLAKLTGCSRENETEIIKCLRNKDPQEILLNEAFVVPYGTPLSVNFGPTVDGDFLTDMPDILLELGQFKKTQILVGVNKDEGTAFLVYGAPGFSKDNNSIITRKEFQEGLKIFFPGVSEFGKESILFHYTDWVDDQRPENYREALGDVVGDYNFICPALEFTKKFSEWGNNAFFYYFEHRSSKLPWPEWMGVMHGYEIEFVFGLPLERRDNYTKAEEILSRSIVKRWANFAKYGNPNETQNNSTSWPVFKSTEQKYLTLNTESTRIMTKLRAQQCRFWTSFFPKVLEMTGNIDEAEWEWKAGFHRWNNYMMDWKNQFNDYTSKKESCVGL
Acetylcholinesterase, sequence (O42275 whole entry): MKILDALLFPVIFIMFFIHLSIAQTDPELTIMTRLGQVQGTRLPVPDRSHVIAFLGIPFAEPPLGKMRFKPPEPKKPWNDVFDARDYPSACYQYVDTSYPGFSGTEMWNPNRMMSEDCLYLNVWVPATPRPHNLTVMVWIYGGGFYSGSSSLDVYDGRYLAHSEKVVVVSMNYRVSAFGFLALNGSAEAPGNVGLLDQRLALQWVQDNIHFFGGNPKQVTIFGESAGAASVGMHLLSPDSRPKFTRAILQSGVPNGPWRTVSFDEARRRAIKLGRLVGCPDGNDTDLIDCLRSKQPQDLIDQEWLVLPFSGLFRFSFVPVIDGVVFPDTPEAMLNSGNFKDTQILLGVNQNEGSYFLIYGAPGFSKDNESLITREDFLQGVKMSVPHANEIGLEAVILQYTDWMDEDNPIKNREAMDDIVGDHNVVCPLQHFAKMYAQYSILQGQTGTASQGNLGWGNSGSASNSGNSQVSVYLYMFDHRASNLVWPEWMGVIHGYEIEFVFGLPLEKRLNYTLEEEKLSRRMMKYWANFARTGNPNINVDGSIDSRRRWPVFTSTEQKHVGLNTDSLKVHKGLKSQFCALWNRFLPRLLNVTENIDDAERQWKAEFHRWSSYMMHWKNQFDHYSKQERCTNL
Cholinesterase (Equus caballus), sequence (P81908 whole entry): as the sequence (P81908 whole entry) above

CC(C)(C)OC(=O)N1CCCC(CNCCOc2cccc3c2ccn3Cc2ccccc2)C1 (stereo not drawn)
IC50 (Cholinesterase [1]): 115 nM
inhibition (Cholinesterase [2]): > 50%
inhibition [3]: Active
inhibition [4]: 79.4%
Ki [5]: 369 nM
IC50 (Cholinesterase [6]): 11 nM

O=S(=O)(c1ccccc1)n1ccc2c(N3CCN(CCCCCCNc4c5c(nc6ccccc46)CCCC5)CC3)cccc21
inhibition [7]: 30%

O=S(=O)(c1ccccc1)n1ccc2c(OCCNCC3CCCCC3)cccc21
Cmax [8]: 2800 ng/mL
IC50 (Cholinesterase [1]): 551 nM
MRT [9]: 3.24 h
CL/F [10]: 189 mL/min/kg
AUCt [11]: 734469 ng·min/g
MRT [12]: 3.24 h
Tmax [13]: 1 h
MRT [14]: 2.83 h
C0 [15]: 404 ng/mL
AUCt [16]: 125194 ng·min/g
Vd/F [17]: 81.4 L/kg
AUC(0-t) at 8 h [18]: 1800 ng·h/mL
bioavailability [19]: 28.7%
MRT [20]: 3.18 h
C0 [21]: 176 ng/mL
half-life [22]: 4.97 h
half-life [23]: 3 h
half-life [24]: 5.53 h
IC50 (Cholinesterase [6]): 89.9 nM
remaining at 2 h, 50 µM [25]: 59%
AUC(0-t) at 8 h [26]: 627 ng·h/mL
half-life [27]: 2.97 h
Kp [28]: 6.79
MNTC at 72 h [29]: ≤ 1000 nM
Kp [30]: 3.33
Tmax [31]: 1 h
Cmax [32]: 532 ng/mL

Cc1cccc(CNCCOc2cccc3c2CC(=O)N3Cc2ccccc2)c1
IC50 (Acetylcholinesterase): 1280 nM
inhibition (Cholinesterase [2]): < 50%
inhibition [4]: 58.5%
Ki [5]: 53 nM
IC50 (Cholinesterase [6]): 1850 nM

O=c1[nH]c2c(OCCNCc3ccccc3)cccc2n1Cc1ccccc1
IC50 (Acetylcholinesterase): 1080 nM
inhibition (Cholinesterase [2]): < 50%
inhibition [4]: 32.9%
Ki [5]: 144 nM
IC50 (Cholinesterase [6]): 1840 nM

CC(C)(C)OC(=O)N1CCCC(CNCCOc2cccc3c2CCN3Cc2ccccc2)C1 (stereo not drawn)
IC50 (Cholinesterase [1]): 175 nM
inhibition (Cholinesterase [2]): > 50%
inhibition [3]: Active
inhibition [4]: 79.7%
Ki [5]: 1080 nM
IC50 (Cholinesterase [6]): 25.7 nM

O=C1Cc2c(OCCNCc3ccccc3)cccc2N1Cc1ccccc1
IC50 (Acetylcholinesterase): 1710 nM
inhibition (Cholinesterase [2]): < 50%
inhibition [4]: 42.4%
Ki [5]: 55 nM
IC50 (Cholinesterase [6]): 4430 nM

O=S(=O)(c1ccccc1)n1ccc2c(OCCNCc3ccccc3)cccc21
IC50 (Cholinesterase [1]): 1610 nM
IC50 (Cholinesterase [6]): 473 nM
remaining at 2 h, 50 µM [25]: 57%
MNTC at 72 h [29]: ≤ 10000 nM

CC(C)(C)OC(=O)N1CCCC(CNCCOc2cccc3c2ccn3S(=O)(=O)c2ccccc2)C1 (stereo not drawn)
IC50 (Cholinesterase [1]): 206 nM
IC50 (Cholinesterase [6]): 125 nM
remaining at 2 h, 50 µM [25]: 0%
MNTC at 72 h [29]: ≤ 1000 nM

Cc1cccc(CNCCOc2cccc3c2[nH]c(=O)n3Cc2ccccc2)c1
IC50 (Acetylcholinesterase): 1800 nM
inhibition (Cholinesterase [2]): < 50%
inhibition [4]: 64.3%
Ki [5]: 207 nM
IC50 (Cholinesterase [6]): 1500 nM

— ChEMBL document CHEMBL4828761, “Development and crystallography-aided SAR studies of multifunctional BuChE inhibitors and 5-HT6R antagonists with β-amyloid anti-aggregation properties” (Eur J Med Chem, 2021)
